Measured values as given in publication PMC6609548 (British Journal of Pharmacology, 2019).

How the values were obtained:
α2 glycine receptors = biological target: T1, α2 glycine receptors (Homo sapiens, UniProt P23416); test: Whole-cell patch-clamp on CHO cells expressing α2 glycine receptors; assay type: cell-based; conditions: 50 μM, glycine 30 μM, Vh −30 mV, n = 10
T1 sequence (P23416 28-452): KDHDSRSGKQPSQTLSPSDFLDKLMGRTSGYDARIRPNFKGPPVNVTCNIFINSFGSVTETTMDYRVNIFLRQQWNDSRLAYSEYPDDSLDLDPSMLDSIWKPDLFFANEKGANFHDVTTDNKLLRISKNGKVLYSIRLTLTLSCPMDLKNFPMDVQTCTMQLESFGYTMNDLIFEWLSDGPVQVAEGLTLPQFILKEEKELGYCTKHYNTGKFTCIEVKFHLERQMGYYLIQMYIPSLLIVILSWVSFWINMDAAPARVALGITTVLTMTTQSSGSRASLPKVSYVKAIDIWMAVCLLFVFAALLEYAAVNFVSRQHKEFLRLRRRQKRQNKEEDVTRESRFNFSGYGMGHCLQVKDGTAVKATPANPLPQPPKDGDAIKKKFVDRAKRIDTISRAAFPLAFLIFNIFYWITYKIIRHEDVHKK
Procedure, shortened: (§1)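 CHO-K1 cells were transfected (Lipofectamine) with receptor subunit cDNA plus GFP; fluorescent cells were recorded whole-cell 24–72 hr later at 20–25°C. External HEPES-buffered saline at pH 7.4; KCl-based pipette solution at pH 7.3. Agonist and test compound were co-applied by a fast three-tube system at Vh −30/+30 mV or on a −60 to +60 mV ramp. UV came from a 365 nm LED (0.6 mW·mm−2). Cells with input resistance <150 MOhm or >30% run-down were excluded.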

α1/β2/γ2 GABAA receptors = α1/β2/γ2 GABAA receptors (Homo sapiens, UniProt P14867+P18507+P47870); test: Whole-cell patch-clamp on CHO cells expressing heteromeric GABAA receptors; assay type: cell-based; conditions: for decrease of currents induced by GABA (ramp protocol): 50 μM Azo-NZ1, 5 μM GABA, n = 5; for decrease of currents induced by GABA (ramp protocol) / decrease of amplitude of GABA-induced currents: visible light; for decrease of amplitude of GABA-induced currents: 70 μM Azo-NZ1, 5 μM GABA
ρ1 GABAC receptors = ρ1 GABAC receptors (Homo sapiens, UniProt P24046); test: Whole-cell patch-clamp on CHO cells expressing homomeric ρ1 GABAC receptors; assay type: cell-based; conditions: visible and UV light
α1 glycine receptors = biological target: T2, α1 glycine receptors (Homo sapiens, UniProt P23415); test: Whole-cell patch-clamp on CHO cells expressing α1 glycine receptors; assay type: cell-based; conditions: 50 μM, glycine 30 μM, Vh −30 mV
T2 sequence (P23415 29-457): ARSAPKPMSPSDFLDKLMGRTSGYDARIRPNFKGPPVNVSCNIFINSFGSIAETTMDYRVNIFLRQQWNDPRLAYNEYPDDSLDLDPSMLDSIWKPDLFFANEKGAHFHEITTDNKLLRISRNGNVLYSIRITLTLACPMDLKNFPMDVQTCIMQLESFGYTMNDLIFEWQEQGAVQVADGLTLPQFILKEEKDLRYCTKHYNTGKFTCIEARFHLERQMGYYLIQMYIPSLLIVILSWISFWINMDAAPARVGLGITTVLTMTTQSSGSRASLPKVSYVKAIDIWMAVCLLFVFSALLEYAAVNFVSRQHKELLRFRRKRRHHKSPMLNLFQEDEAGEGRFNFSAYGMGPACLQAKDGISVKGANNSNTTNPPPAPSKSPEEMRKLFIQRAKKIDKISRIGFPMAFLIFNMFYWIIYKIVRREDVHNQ
Procedure, shortened: as §1

ρ2 mutant S2′G receptors = ρ2 mutant S2′G receptors (Homo sapiens, UniProt P28476, S295G); test: Whole-cell patch-clamp on CHO cells expressing mutant ρ2 S2′G receptors; assay type: cell-based
Procedure, shortened: as §1

5‐HT3A receptors = biological target: T3, 5‐HT3A receptors (Homo sapiens, UniProt P46098); test: Whole-cell patch-clamp on CHO cells expressing homomeric 5HT3A receptors; assay type: cell-based; conditions: trans or cis‐configuration
T3 sequence (P46098 24-478): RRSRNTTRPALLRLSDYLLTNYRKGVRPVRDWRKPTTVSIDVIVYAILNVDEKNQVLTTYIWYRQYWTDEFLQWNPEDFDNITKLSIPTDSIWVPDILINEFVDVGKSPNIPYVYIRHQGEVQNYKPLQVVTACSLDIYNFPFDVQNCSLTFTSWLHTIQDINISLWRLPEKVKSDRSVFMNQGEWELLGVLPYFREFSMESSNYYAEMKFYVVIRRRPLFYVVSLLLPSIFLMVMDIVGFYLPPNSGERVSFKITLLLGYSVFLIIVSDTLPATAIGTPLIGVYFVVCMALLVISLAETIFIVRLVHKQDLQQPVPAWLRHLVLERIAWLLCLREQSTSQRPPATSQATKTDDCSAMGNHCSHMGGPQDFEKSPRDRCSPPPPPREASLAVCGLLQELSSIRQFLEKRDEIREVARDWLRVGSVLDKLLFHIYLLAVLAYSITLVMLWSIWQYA
Procedure, shortened: as §1

[1] = system: GABAergic eIPSCs in dentate gyrus granule cells; test: Evoked GABAergic postsynaptic currents; assay type: cell-based, mice; conditions: for suppression of eIPSCs amplitude to: n = 5
Procedure, shortened: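 Hippocampal slices (coronal) from 3–4-week-old ICR outbred mice of both sexes, recovered ≥1 hr at room temperature and superfused with oxygenated aCSF at 32–34°C. Whole-cell recordings from dentate granule cells at Vh 0 mV. eIPSCs were evoked every 10 s from a theta-glass electrode placed 100–200 μm away. Protocol: 20–30 control events, then test compound in aCSF for 5–10 min, perfusate illuminated at 365 nm then 455 nm for 3–5 min each.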

GABA ρ1 P2′S receptors = GABA ρ1 P2′S receptors (Homo sapiens, UniProt P24046, P315S); test: Whole-cell patch-clamp on CHO cells expressing mutant ρ1 P2′S receptors; assay type: cell-based; conditions: 100 μM Azo-NZ1, 10 μM GABA, visible light
ρ2 GABAC receptors = ρ2 GABAC receptors (Homo sapiens, UniProt P28476); test: Whole-cell patch-clamp on CHO cells expressing homomeric ρ2 GABAC receptors; assay type: cell-based
Procedure, shortened: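 ρ2 receptors were expressed in CHO-K1 cells by cDNA transfection with GFP; whole-cell recordings were made 24–72 hr later at 20–25°C using fast solution exchange. […] Test compound inhibition of GABA-evoked currents was measured at Vh −30 and +30 mV and normalised to the current just before compound application; mean ± SEM.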

Chain of α1/β2/γ2 GABAA receptors (P14867 28-456): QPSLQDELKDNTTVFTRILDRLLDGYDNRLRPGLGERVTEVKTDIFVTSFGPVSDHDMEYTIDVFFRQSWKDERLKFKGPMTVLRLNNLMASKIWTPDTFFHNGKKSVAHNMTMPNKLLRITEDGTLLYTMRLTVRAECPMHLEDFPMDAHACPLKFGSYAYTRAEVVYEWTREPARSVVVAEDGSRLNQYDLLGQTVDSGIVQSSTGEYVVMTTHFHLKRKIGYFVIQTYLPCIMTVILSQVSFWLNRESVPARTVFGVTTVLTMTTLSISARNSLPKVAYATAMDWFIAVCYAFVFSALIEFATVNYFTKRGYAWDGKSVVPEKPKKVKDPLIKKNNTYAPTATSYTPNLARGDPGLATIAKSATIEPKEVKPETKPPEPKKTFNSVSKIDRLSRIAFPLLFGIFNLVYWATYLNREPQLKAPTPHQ
Chain of α1/β2/γ2 GABAA receptors (P47870 25-512 limits assumed): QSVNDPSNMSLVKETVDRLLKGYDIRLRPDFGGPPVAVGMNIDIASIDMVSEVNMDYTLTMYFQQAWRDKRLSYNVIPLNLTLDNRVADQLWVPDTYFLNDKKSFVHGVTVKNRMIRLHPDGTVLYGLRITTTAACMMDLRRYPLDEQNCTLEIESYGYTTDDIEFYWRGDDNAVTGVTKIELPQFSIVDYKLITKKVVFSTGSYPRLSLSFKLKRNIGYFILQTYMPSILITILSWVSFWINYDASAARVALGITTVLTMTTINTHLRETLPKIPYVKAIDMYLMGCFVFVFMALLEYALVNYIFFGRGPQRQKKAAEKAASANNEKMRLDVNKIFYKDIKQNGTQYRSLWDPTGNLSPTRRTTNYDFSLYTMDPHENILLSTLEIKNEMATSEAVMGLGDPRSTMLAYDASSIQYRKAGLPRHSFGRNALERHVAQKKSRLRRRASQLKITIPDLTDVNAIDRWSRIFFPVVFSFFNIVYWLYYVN
Chain of α1/β2/γ2 GABAA receptors (P18507 40-467 isoform P18507-1 limits assumed): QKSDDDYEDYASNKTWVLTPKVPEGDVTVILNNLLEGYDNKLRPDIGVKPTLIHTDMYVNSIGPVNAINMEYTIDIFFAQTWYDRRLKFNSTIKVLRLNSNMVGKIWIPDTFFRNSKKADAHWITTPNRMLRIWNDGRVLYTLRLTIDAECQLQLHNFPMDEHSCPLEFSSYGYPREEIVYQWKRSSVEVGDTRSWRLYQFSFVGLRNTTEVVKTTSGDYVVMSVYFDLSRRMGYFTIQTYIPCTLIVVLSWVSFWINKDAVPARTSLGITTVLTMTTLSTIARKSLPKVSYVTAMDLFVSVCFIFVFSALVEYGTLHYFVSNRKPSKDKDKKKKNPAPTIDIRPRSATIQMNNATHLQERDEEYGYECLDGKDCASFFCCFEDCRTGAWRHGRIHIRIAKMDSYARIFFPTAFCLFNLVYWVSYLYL
Chain of ρ2 mutant S2′G receptors (P28476 21-465 S295G): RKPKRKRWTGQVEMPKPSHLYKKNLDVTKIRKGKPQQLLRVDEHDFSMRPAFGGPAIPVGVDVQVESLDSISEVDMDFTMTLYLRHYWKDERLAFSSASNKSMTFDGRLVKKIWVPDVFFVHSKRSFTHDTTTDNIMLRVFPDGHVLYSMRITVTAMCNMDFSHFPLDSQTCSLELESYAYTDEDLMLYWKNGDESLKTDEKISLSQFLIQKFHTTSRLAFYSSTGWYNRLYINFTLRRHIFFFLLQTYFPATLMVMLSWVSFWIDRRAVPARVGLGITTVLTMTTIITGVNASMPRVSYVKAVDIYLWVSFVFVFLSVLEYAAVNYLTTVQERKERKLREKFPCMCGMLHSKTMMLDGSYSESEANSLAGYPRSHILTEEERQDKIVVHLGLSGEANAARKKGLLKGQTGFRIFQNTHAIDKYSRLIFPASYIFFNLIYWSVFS
Chain of GABA ρ1 P2′S receptors (P24046 22-479 P315S): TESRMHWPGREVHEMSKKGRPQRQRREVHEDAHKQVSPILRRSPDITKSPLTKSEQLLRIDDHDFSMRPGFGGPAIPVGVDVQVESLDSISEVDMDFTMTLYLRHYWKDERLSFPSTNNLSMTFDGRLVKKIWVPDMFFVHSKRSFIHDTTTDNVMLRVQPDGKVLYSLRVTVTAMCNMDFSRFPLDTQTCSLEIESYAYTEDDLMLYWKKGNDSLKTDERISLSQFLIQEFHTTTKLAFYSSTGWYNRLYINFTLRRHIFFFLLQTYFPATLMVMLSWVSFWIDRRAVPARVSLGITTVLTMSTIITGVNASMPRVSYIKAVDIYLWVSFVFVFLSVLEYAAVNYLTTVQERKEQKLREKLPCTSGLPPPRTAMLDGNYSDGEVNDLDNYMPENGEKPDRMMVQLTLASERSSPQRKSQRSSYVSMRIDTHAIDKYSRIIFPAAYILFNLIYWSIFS
Chain of ρ2 GABAC receptors (P28476 21-465): as the sequence (P28476 21-465 S295G) above, with G275S counted along it
Chain of ρ1 GABAC receptors (P24046 22-479): as the sequence (P24046 22-479 P315S) above, with S294P counted along it

O=C1CN=C(c2ccccc2)c2cc(/N=N/c3ccc(S(=O)(=O)O)cc3)ccc2N1 [Azo‐NZ1, (E)‐4‐((2‐oxo‐5‐phenyl‐2,3‐dihydro‐1H‐benzo[e][1,4]diazepin‐7‐yl)diazenyl)benzenesulfonic acid]
current amplitude under UV illumination (α2 glycine receptors; UV illumination): 95 ± 7%
current amplitude decreased to (α2 glycine receptors; visible light): 23 ± 3%
IC50 (α1/β2/γ2 GABAA receptors): 67 ± 5 µM
decrease of currents induced by GABA (ramp protocol) (α1/β2/γ2 GABAA receptors; +60 mV): 76 ± 5%
decrease of currents induced by GABA (ramp protocol) (α1/β2/γ2 GABAA receptors; −60 mV): 40 ± 4%
effect at saturating GABA compared with 5 μM GABA (α1/β2/γ2 GABAA receptors; 50 μM Azo-NZ1 co-applied with 300 μM GABA, Vhold −30 mV): even stronger inhibitory effect
decrease of amplitude of GABA-induced currents (α1/β2/γ2 GABAA receptors; +30 mV): 78%
decrease of amplitude of GABA-induced currents (α1/β2/γ2 GABAA receptors; −30 mV): 51%
effect on GABA-induced currents (α1/β2/γ2 GABAA receptors; Azo-NZ1 0.5–1 μM, 5 μM GABA): did not produce effect
effect on receptor activity (ρ1 GABAC receptors): did not alter the activity
current amplitude reduced to (α1 glycine receptors; UV illumination): 73 ± 2%
current amplitude reduced to (α1 glycine receptors; visible light (trans), n = 4): 86 ± 3%
UV effect (ρ2 mutant S2′G receptors; UV illumination in presence of Azo-NZ1): virtually absent
decrease of current amplitude (ρ2 mutant S2′G receptors; upon application of Azo-NZ1, n = 5): 14 ± 2%
interaction with 5‐HT3A receptors (5‐HT3A receptors): did not interact in a specific manner
suppression of eIPSCs amplitude to ([1]; 100 μM Azo-NZ1, blue light, Vh 0 mV): 58.6 ± 3.3%
suppression of eIPSCs amplitude to ([1]; 200 μM Azo-NZ1, blue light, Vh 0 mV): 25.2 ± 6.0%
amplitude of eIPSCs ([1]; single neuron, 100 μM Azo-NZ1, Vh 0 mV, control aCSF 156.9 ± 4.5 pA): 100.6 ± 3.2 pA
effect on GABA-induced currents (GABA ρ1 P2′S receptors): inhibited currents
IC50 (ρ2 GABAC receptors): 128 ± 25 µM

CN1CCc2cc3c(cc2[C@H]1[C@@H]1OC(=O)c2c1ccc1c2OCO1)OCO3 [Bicuculline, bicuculline, reference compound]
effect on eIPSCs ([1]; bicuculline 10 μM, Vh 0 mV): complete inhibition

CN1C(=O)CN=C(c2ccccc2)c2cc(Cl)ccc21 [Diazepam, diazepam, reference compound]
effect on GABA-induced current amplitude (α1/β2/γ2 GABAA receptors; diazepam 10 μM co-applied with non-saturating GABA (5 μM), Vh −30 mV): increase in the current amplitude
